# Screening results: PubChem BioAssay, several laboratories
# Diaphorase inh – diaphorase inhibitors and chemical oxidizers, primary screen, counter-screen for diaphorase-coupled primary assays, biochemical, uHTS, resorufin fluorescence | diaphorase resazurin-to-resorufin fluorescence, NADH, 16 min; bacterial (C. kluyveri) enzyme, not human | inhibition, % at 20 µM | 190,000 compounds, 0.69% hits | AID 1217, 2008;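 active means primary screen inhibition at 20 µM above a set limit, cut at about 50% in these data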;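 further: plate controls were DMSO with full reaction for no effect and wells lacking NADH for full effect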
#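 System: Diaphorase enzyme from Clostridium kluyveri | Amount: Enzyme working solution with 0.14 U/mL diaphorase | Benchmarks: No-NADH positive control and DMSO neutral control | Signal: Fluorescence of resorufin formed from resazurin, Ex 544/Em 590 nm | Schedule: 16-min room-temperature incubation before reading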
# ROMK mod – ROMK potassium channel modulators, primary screen, cell-based, thallium flux, MLSMR library; ATP-sensitive inward rectifier potassium channel 1 (Homo sapiens), P48048; Tet-inducible ROMK, thallium flux fluorescence; actives lie on both sides; B-score at 10 µM; 130,000 compounds, 2% hits; AID 1918, 2009;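 active means signal ratio slope over the read window, or its plate-corrected B-score, at least 3 SD from the plate mean, either direction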;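 further: B-score of the F/F0 ratio slope over 7 to 12 s after thallium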
# Target sequence (P48048 whole entry, looked up): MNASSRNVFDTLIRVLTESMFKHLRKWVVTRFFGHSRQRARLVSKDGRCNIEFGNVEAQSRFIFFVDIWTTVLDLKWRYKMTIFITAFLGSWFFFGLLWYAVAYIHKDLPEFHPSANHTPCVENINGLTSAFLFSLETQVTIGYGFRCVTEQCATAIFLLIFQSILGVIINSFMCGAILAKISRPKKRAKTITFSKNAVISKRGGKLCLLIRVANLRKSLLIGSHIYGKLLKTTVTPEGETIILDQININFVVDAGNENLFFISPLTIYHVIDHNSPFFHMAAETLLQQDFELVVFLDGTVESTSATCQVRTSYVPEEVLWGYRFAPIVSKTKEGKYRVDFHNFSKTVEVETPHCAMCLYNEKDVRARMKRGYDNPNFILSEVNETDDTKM
# WT yeast gro inh – growth inhibition of WT strain, primary screen, mitochondrial fusion inhibitor project, WT and mutant strains, chemical genetic. mitochondrial fusion phenotypic screen. inhibition, % at 10 µM. 190,000 compounds, 2.1% hits. AID 1362, 2008; in the data active means inhibition above about 58%; tested in S. cerevisiae
# L major viab – Leishmania major promastigote growth inhibition, primary screen; Leishmania major promastigotes, resazurin fluorescence viability; inhibition, % at 10 µM; 200,000 compounds, 9% hits; AID 1063, 2008; in the data active means inhibition above about 50%;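 further: promastigotes grown with compound for 44 hours at 28 °C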
# Diaphorase act – compounds boosting diaphorase resazurin reduction – biochemical, uHTS, resorufin fluorescence, counter-screen for diaphorase-coupled primary assays, primary screen. 190,000 compounds, 0.005% hits. AID 1229, 2008. Diaphorase/resazurin coupled assay, 16 min; active compounds read high; 1 = vehicle wells, 0 = NADH-free wells. activation factor at 20 µM;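 active means diaphorase activity raised at least twofold by the compound at 20 µM; inactive means activation factor below 2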
#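 Material: Clostridium kluyveri diaphorase, purified enzyme; Quantity: enzyme 0.07 U/mL final; Medium: HEPES pH 7.4 buffer with MgCl2 and Tween 20; Dosing: single compound dose of 20 µM, 1% DMSO final; Schedule: 16 min reaction at room temperature; Measured by: red resorufin fluorescence at 544/590 nm excitation/emission.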
# Cl transport mod – KCC2 cotransporter modulators, thallium flux, primary screen, cell-based, HEK293 KCC2, FluoZin-2 fluorescence, MLSMR. Solute carrier family 12 member 5 (Homo sapiens), Q9H2X9. KCC2 cells, thallium flux FluoZin-2 fluorescence. B-score of Tl+ flux slope (higher = more flux/activation; lower = inhibition) at 10 µM. 190,000 compounds, 2.2% hits. AID 1456, 2008;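 active means thallium flux slope and its plate-corrected score both differing from the plate sample mean at a set confidence after two filtering rounds, in either direction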;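 further: slope of fluorescence scaled to starting intensity during 10 to 20 s after thallium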
# * = called active by the depositor; . = no result given. Only some compounds are listed: those with a hit (about 12% of all), similar ones and a draw of the others.
SMILES,Diaphorase inh,ROMK mod,WT yeast gro inh,L major viab,Diaphorase act,Cl transport mod
Cc1cccn2cc(-c3cccc(NC(=O)c4cccs4)c3)nc12,18,-1.5,-4,10,0.8,-3.7
COc1ccccc1C(=O)Nc1ccc(C(=O)c2ccccc2)cc1,28,0.36,24,4,0.7,-0.39
O=C1Cc2ccccc2C(=O)N1OCc1ccc(Cl)cc1Cl,8,1.5,12,13,0.9,0.45
COc1ccc(N(C(=O)c2cnsn2)C(C(=O)NC2CCCCC2)c2ccncc2)cc1 (stereo not given),2,0.56,-23,58*,1,-0.21
Cc1ccc(C(C(=O)NC2CCCC2)N(Cc2ccc3c(c2)OCO3)C(=O)Cc2cccs2)cc1 (stereo not given),5,.,11,43,1,0.28
O=C(NN1C(=O)C2C3C=CC(C3)C2C1=O)c1ccccc1 (stereo not given),-6,0.00012,-8,-5,1.1,.
NC(=NCCc1ccccc1)NS(=O)(=O)c1ccc2ccccc2c1,14,-1.1,-8,7,0.9,-1.2
COc1ccc(N2CCN(c3ncnc4c3[nH]c3ccccc34)CC2)cc1,24,1.6,0,14,0.8,0.22
O=C(CSc1n[nH]c(-c2cccnc2)n1)Nc1ccccc1,7,-0.38,-4,2,0.9,0.047
CCCC(=O)NC(=S)Nc1cccc(Cl)c1N1CCCCC1,8,.,60*,9,0.9,.
O=S(=O)(NCC(c1ccco1)N1CCN(c2ccc(F)cc2)CC1)c1ccc(F)cc1 (stereo not given),4,-0.037,-5,75*,1,-0.037
CCc1c(C)sc(NC(=O)c2ccco2)c1C(=O)N1CCOCC1,-6,-0.017,-4,-6,1.1,.
CCCCn1c(NC(=O)c2ccco2)c(S(=O)(=O)c2ccc(C)cc2)c2nc3ccccc3nc21,69*,1.2,1,-6,0.3,-0.97
OCc1cn(-c2ccccc2)nc1-c1ccc2c(c1)OCCO2,6,-0.23,-1,7,0.9,.
CCOC(=O)C1=C(C)N=c2s/c(=C\c3ccc(OC(C)=O)c(OCC)c3)c(=O)n2C1/C=C/c1ccccc1 (stereo not given),13,.,-12,49,0.9,-0.39
O=C(CNc1ccc(F)cc1)c1ccccc1,7,0.05,2,83*,0.9,-0.13
O=C(CSc1nc2ccccc2[nH]1)NCCc1ccc(Cl)cc1,15,.,4,56*,0.8,-1.7
O=C(NCc1cccnc1)c1cc(Sc2ccccc2Cl)nc2ccccc12,0,-1.9,-29,78*,1,-1.8
COc1cc(C(=O)O/N=C(\N)c2ccncc2)cc(OC)c1OC,9,.,-3,82*,0.9,-0.11
CC(/C=N/NC(=O)c1nn(C)c(C)c1Br)=C\c1ccccc1,-5,.,-11,-5,1,-0.29
NS(=O)(=O)c1ccc(N2N=C(c3ccccc3)CC2c2cccc(F)c2)cc1 (stereo not given),23,.,85*,41,0.8,1.1
CC1CCCN(CC(=O)Nc2ccc(S(=O)(=O)NC3CCCCC3)cc2)C1 (stereo not given),5,-1.4,98*,32,1,0.73
Cc1ccc(CN2CCN(CC(=O)NC(C)c3ccc4c(c3)OCCO4)C2=O)cc1 (stereo not given),8,.,12,-2,0.9,-0.05
Nc1nc(Nc2cccc(F)c2)nc2ccccc12,10,-1.9,42,89*,0.9,-2.1
Cc1ccc(-c2noc(N=O)c2NO)cc1,.,.,.,.,.,1.5
CC(=O)N1CCC(=NNc2ccnc3cc(Cl)ccc23)CC1,-3,0.44,27,86*,1,.
COc1ccccc1NC(=O)N1CCCC(c2nc3c(nnn3Cc3ccc(C)cc3)c(=O)[nH]2)C1 (stereo not given),20,-1.8,-5,52*,0.8,.
Cc1ccc(S(=O)(=O)N2CCC(C(=O)N[C@@H](Cc3ccccc3)C(=O)O)CC2)cc1,12,.,-9,54*,0.9,-0.4
CSc1nc(Oc2ccc3ccccc3c2)c2ccccc2n1,3,.,49,47,1,0.34
